Assay results taken from ChEMBL document CHEMBL1131243, “Structure-activity relationships of the 7-substituents of 5,4'-diamino-6,8,3'-trifluoroflavone, a potent antitumor agent” (J Med Chem, 1998).
pIC50: −log10 of the molar value.

Legend:
[1] = system: HeLa; assay: In vitro cytotoxicity against HeLa S3 cell lines, treated for 3 days then uptake of neutral red dye was measured; assay type: functional, cell-based; conditions: Homo sapiens, 72 h
[2] = system: MCF7; assay: In vitro cytotoxicity against MCF-7 cell lines, treated for 3 days then uptake of neutral red dye was measured; assay type: functional, cell-based; conditions: Homo sapiens, MCF7, 72 h
[3] = system: Mus musculus; assay: Compound was tested for percentage Body weight change in vivo against MCF-7 cells implanted into Nude Mice, Dosage 50(mg/kg); assay type: functional, MCF7
In short: (§1)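 Female nude mice carried MCF-7 implants, with tumor growth stimulated by estradiol propionate given on the first dosing day. Mice with tumors of 25–200 mm³ were selected 20 days after transplantation (n = 5). Compound was given orally on days 0–4 and 7–11. Tumor length and width were measured on days 0, 4, 7, 11, 14 and 18. T/C is V/V0 treated over control; body weight change in %.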

[4] = system: Mus musculus; assay: Compound was tested for percentage Body weight change in vivo against MCF-7 cells implanted into Nude Mice, Dosage 6.3(mg/kg); assay type: functional, MCF7; in short: as §1
[5] = system: Mus musculus; assay: Compound was tested for percentage Body weight change in vivo against MCF-7 cells implanted into Nude Mice, Dosage 25(mg/kg); assay type: functional, MCF7; in short: as §1
[6] = system: Mus musculus; assay: Ratio of tumor growth rate of the drug-treated group relative to that of the control group at a dosw of 6.3 mg/kg; assay type: functional; in short: as §1
[7] = system: Mus musculus; assay: Ratio of tumor growth rate of the drug-treated group relative to that of the control group at a dose of 25 mg/kg; assay type: functional; in short: as §1
[8] = system: Mus musculus; assay: Ratio of tumor growth rate of the drug-treated group relative to that of the control group at a dose of 50 mg/kg; assay type: functional; in short: as §1
[9] = system: Mus musculus; assay: Ratio of tumor growth rate of the drug-treated group relative to that of the control group at a dosw of 25 mg/kg; assay type: functional; in short: as §1
[10] = system: Mus musculus; assay: Compound was tested for percentage Body weight change in vivo against MCF-7 cells implanted into Nude Mice, Dosage 3.1(mg/kg); assay type: functional, MCF7; in short: as §1
[11] = system: Mus musculus; assay: Compound was tested for percentage Body weight change in vivo against MCF-7 cells implanted into Nude Mice, Dosage 12.5(mg/kg); assay type: functional, MCF7; in short: as §1
[12] = system: Mus musculus; assay: Ratio of tumor growth rate of the drug-treated group relative to that of the control group at a dose of 6.3 mg/kg; assay type: functional; in short: as §1
[13] = system: Mus musculus; assay: Ratio of tumor growth rate of the drug-treated group relative to that of the control group at a dose of 12.5 mg/kg; assay type: functional; in short: as §1
[14] = system: Mus musculus; assay: Ratio of tumor growth rate of the drug-treated group relative to that of the control group at a dose of 3.1 mg/kg; assay type: functional; in short: as §1
[15] = system: Mus musculus; assay: Ratio of tumor growth rate of the drug-treated group relative to that of the control group at a dosw of 50 mg/kg; assay type: functional; in short: as §1
[16] = system: Mus musculus; assay: Compound was tested for percentage Body weight change in vivo against MCF-7 cells implanted into Nude Mice, Dosage (mg/kg); assay type: functional, MCF7; in short: as §1
[17] = system: Mus musculus; assay: Compound was tested for percentage Body weight change in vivo against MCF-7 cells implanted into Nude Mice, Dosage 25 (mg/kg); assay type: functional, MCF7; in short: as §1
[18] = system: HeLa S3 (Homo sapiens); assay: Compound was tested for in vitro Cytotoxicity against HeLa S3 cell lines which were treated for 3 days and uptake of neutral red dye was measured; conditions: HeLa S3, 72 h
[19] = system: Mus musculus; assay: Compound was tested for percentage Body weight change in vivo against MCF-7 cells implanted into Nude Mice, Dosage 50 (mg/kg); assay type: functional, MCF7; in short: as §1
[20] = system: Mus musculus; assay: Compound was tested for percentage Body weight change in vivo against MCF-7 cells implanted into Nude Mice, Dosage 63(mg/kg); assay type: functional, MCF7; conditions: in the assay text read “Dosage 6.3(mg/kg)” for “Dosage 63(mg/kg)”; in short: as §1
[21] = system: Mus musculus; assay: Ratio of tumor growth rate of the drug-treated group relative to that of the control group at a dosw of 63 mg/kg; assay type: functional; conditions: dose 6.3 mg/kg; in the assay text read “6.3 mg/kg” for “63 mg/kg”; in short: as §1

SMILES | pIC50 [1] | pIC50 [2] | further results
CCOC(=O)c1c(F)c(N)c2c(=O)cc(-c3ccc(N)c(F)c3)oc2c1F | < 4.00 | 5.85 | 
[N-]=[N+]=Nc1c(F)c(N)c2c(=O)cc(-c3ccc(N)c(F)c3)oc2c1F | 5.92 | 6.34 | 
CCc1c(F)c(N)c2c(=O)cc(-c3ccc(N)c(F)c3)oc2c1F | < 4.00 | 6.89 | 
CN(C)CC(=O)OCc1c(F)c(N)c2c(=O)cc(-c3ccc(N)c(F)c3)oc2c1F | 5.04 | 7.59 | Body weight change [3]: -11%; Body weight change [4]: -4.8%; Body weight change [5]: -9%; T/C min [6]: 68%; T/C min [7]: 4%; T/C min [8]: 1%
Nc1ccc(-c2cc(=O)c3c(N)c(F)c(C(=O)O)c(F)c3o2)cc1F | < 4.00 | < 5.00 | 
CN(C)CCCOCc1c(F)c(N)c2c(=O)cc(-c3ccc(N)c(F)c3)oc2c1F | 4.92 | < 5.00 | 
CN(C)Cc1c(F)c(N)c2c(=O)cc(-c3ccc(N)c(F)c3)oc2c1F | 5.05 | 7.14 | Body weight change [5]: -17%; T/C min [9]: 16%
Nc1ccc(-c2cc(=O)c3c(N)c(F)c(N)c(F)c3o2)cc1F | 4.72 | 8.11 | Body weight change [10]: 5.7%; Body weight change [4]: -13%; Body weight change [11]: -22%; T/C min [12]: 26%; T/C min [13]: 18%; T/C min [14]: 55%
CCCCCCc1c(F)c(N)c2c(=O)cc(-c3ccc(N)c(F)c3)oc2c1F | 4.68 | < 5.00 | 
COCc1c(F)c(N)c2c(=O)cc(-c3ccc(N)c(F)c3)oc2c1F | < 4.00 | 7.34 | Body weight change [3]: 0%; T/C min [15]: 89%
CN(C)CCOc1c(F)c(N)c2c(=O)cc(-c3ccc(N)c(F)c3)oc2c1F | 5.82 | 5.85 | 
CCC(=O)OCc1c(F)c(N)c2c(=O)cc(-c3ccc(N)c(F)c3)oc2c1F | 4.16 | 6.89 | Body weight change [16]: -2.4%; T/C min [7]: 79%
CCCCCCCCCC(=O)OCc1c(F)c(N)c2c(=O)cc(-c3ccc(N)c(F)c3)oc2c1F | < 4.00 | 7.00 | Body weight change [5]: -5%; T/C min [7]: 13%
CN(C)CCC(=O)OCc1c(F)c(N)c2c(=O)cc(-c3ccc(N)c(F)c3)oc2c1F | 4.96 | 7.72 | Body weight change [5]: -12%; T/C min [9]: 4.1%
Nc1ccc(-c2cc(=O)c3c(N)c(F)c(Cl)c(F)c3o2)cc1F | < 4.00 | 6.68 | 
Nc1ccc(-c2cc(=O)c3c(N)c(F)c(Br)c(F)c3o2)cc1F | < 4.00 | 6.80 | 
Nc1ccc(-c2cc(=O)c3c(N)c(F)c(CO)c(F)c3o2)cc1F | 4.62 | 7.21 | Body weight change [3]: -6.7%; Body weight change [5]: -4%; T/C min [7]: 17%; T/C min [8]: 1.6%
C[N+](C)(C)Cc1c(F)c(N)c2c(=O)cc(-c3ccc(N)c(F)c3)oc2c1F | 4.49 | 5.51 | 

SMILES | pIC50 [1] | pIC50 [2] | further results
CS(=O)(=O)c1c(F)c(N)c2c(=O)cc(-c3ccc(N)c(F)c3)oc2c1F | < 4.00 | < 5.00 | 
COc1c(F)c(N)c2c(=O)cc(-c3ccc(N)c(F)c3)oc2c1F | 4.47 | 7.00 | 
CCCCCC(=O)OCc1c(F)c(N)c2c(=O)cc(-c3ccc(N)c(F)c3)oc2c1F | 4.47 | 6.80 | Body weight change [4]: -5.9%; Body weight change [5]: -7.9%; Body weight change [11]: -8.4%; T/C min [12]: 27%; T/C min [13]: 7.9%; T/C min [7]: 0.8%
Cc1c(F)c(N)c2c(=O)cc(-c3ccc(N)c(F)c3)oc2c1F [AMINOFLAVONE] | < 4.00 | 7.89 | Body weight change [4]: -8.7%; Body weight change [11]: -11%; T/C min [12]: 55%; T/C min [13]: 11%
CCCCCCOCc1c(F)c(N)c2c(=O)cc(-c3ccc(N)c(F)c3)oc2c1F | < 4.00 | 5.15 | 
Nc1ccc(-c2cc(=O)c3c(N)c(F)cc(F)c3o2)cc1F | < 4.00 | 7.40 | Body weight change [17]: -7.4%; T/C min [7]: 11%
CCCCc1c(F)c(N)c2c(=O)cc(-c3ccc(N)c(F)c3)oc2c1F | < 4.00 | 5.06 | 
CCCCCC(=O)NCc1c(F)c(N)c2c(=O)cc(-c3ccc(N)c(F)c3)oc2c1F |  | 6.47 | Body weight change [3]: 0%; T/C min [8]: 76%; pIC50 [18]: < 4.00
CN(C)CCOCc1c(F)c(N)c2c(=O)cc(-c3ccc(N)c(F)c3)oc2c1F | 5.34 | < 5.00 | Body weight change [3]: -7.9%; T/C min [15]: 57%
CC(=O)OCc1c(F)c(N)c2c(=O)cc(-c3ccc(N)c(F)c3)oc2c1F | 5.31 | 7.59 | Body weight change [3]: -4.5%; Body weight change [5]: -5.9%; T/C min [7]: 6.1%; T/C min [8]: 11%
C[S+]([O-])c1c(F)c(N)c2c(=O)cc(-c3ccc(N)c(F)c3)oc2c1F (stereo not given) | < 4.00 | 5.60 | 
CCCCCCCCCCCCCCCCCC(=O)OCc1c(F)c(N)c2c(=O)cc(-c3ccc(N)c(F)c3)oc2c1F | < 4.00 | < 5.00 | Body weight change [5]: -4.8%; T/C min [7]: 20%
CSc1c(F)c(N)c2c(=O)cc(-c3ccc(N)c(F)c3)oc2c1F | < 4.00 | 6.72 | 
CN(C)CCCC(=O)OCc1c(F)c(N)c2c(=O)cc(-c3ccc(N)c(F)c3)oc2c1F | 5.35 | 7.54 | Body weight change [5]: -8.4%; T/C min [9]: 15%
Nc1ccc(-c2cc(=O)c3c(N)c(F)c(O)c(F)c3o2)cc1F | < 4.00 | < 5.00 | 
CCCOCc1c(F)c(N)c2c(=O)cc(-c3ccc(N)c(F)c3)oc2c1F | 4.11 | 5.92 | 
CN(C)c1c(F)c(N)c2c(=O)cc(-c3ccc(N)c(F)c3)oc2c1F | < 4.00 | 7.41 | Body weight change [11]: -19%; T/C min [13]: 39%
NCc1c(F)c(N)c2c(=O)cc(-c3ccc(N)c(F)c3)oc2c1F | 5.06 | 7.59 | Body weight change [19]: -11%; Body weight change [20]: -5.8%; Body weight change [5]: -8.5%; T/C min [15]: 1.1%; T/C min [7]: 11%; T/C min [21]: 60%
